Drawing on ChEMBL document CHEMBL1926612, “Solid-phase synthesis of 2'-hydroxychalcones. Effects on cell growth inhibition, cell cycle and apoptosis of human tumor cell lines” (2012), this text covers GI50 and Activity for 17 molecules.

Active and inactive are the calls of the source. The rule behind the calls is not given here.

What all share (assay type): functional
A short description of assay [1]: Growth inhibition of human A375-C5 cells after 48 hrs by SRB assay. The note with it: A375-C5, 48 h. In short, it runs like this:
(§1)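 Cells seeded to stay in exponential growth (MCF-7 and NCI-H460 5.0 × 10³ cells/well, A375-C5 7.5 × 10³ cells/well) and left to adhere overnight. Then 48 h exposure to five serial dilutions (1:2 or 1:3) from DMSO stocks diluted in medium; DMSO vehicle control maximum 0.25%. TCA fixation, SRB staining, Tris solubilisation, absorbance at 492 nm. GI50 taken from dose–response curves as 50% inhibition of net growth. Mean ± SEM of ≥3 independent experiments, in duplicate.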

Assay [2] relates to MCF7. As to the kind of experiment: Growth inhibition of human MCF7 cells after 48 hrs by SRB assay. The note with it: MCF7, 48 h. In a few lines: as §1
(In SRB staining, fixed cells bind dye roughly in proportion to their protein.)

For a further assay, the system named is NCI-H460. Put plainly: Growth inhibition of human NCI-H460 cells after 48 hrs by SRB assay. As to conditions: NCI-H460, 48 h. In short, it runs like this:
as §1

Assay [3] concerns MCF7. Put plainly: Induction of apoptosis in human MCF7 cells at 7.1 uM by annexinV-propidium iodide staining-based flow cytometric analysis (reference value: 11.1%). In a few lines:
(§2)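 MCF-7 handled as for the cell-cycle study: 48 h exposure at the stated concentration, with untreated cells and a highest-level DMSO control. Harvested cells stained with annexin V-FITC/PI per kit instructions. Flow cytometry with ≥20,000 events per sample; apoptosis given as % of total cells. Mean ± SEM of three experiments (DMSO control two); unpaired t-test against untreated cells.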
A general note: In flow cytometry, cells or beads pass a laser one at a time.

Assay [4] has as its system MCF7. As to the kind of experiment: Induction of apoptosis in human MCF7 cells at 10.5 uM by annexinV-propidium iodide staining-based flow cytometric analysis (reference value: 11.1%). In a few lines:
as §2

In assay [5] the test system is MCF7. As to the kind of experiment: Induction of apoptosis in human MCF7 cells at 4.1 uM by annexinV-propidium iodide staining-based flow cytometric analysis (reference value: 11.1%). In short, it runs like this: as §2
The subject of assay [6] is MCF7. As to the kind of experiment: Induction of apoptosis in human MCF7 cells at 9.1 uM by annexinV-propidium iodide staining-based flow cytometric analysis (reference value: 11.1%). In short, it runs like this: as §2
The subject of assay [7] is MCF7. As to the kind of experiment: Cell cycle arrest in human MCF7 cells assessed as accumulation at sub-G1 phase at 7.3 uM after 48 hrs by propidium iodide staining-based flow cytometric analysis relative to control. In short, it runs like this: (§3)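 MCF-7 plated in 6-well plates (5.0 × 10³ cells/well) and held 24 h at 37 °C. Exponentially growing cells then exposed 48 h at the single concentration stated. Untreated and highest-level DMSO controls included. Fixation in 70% ethanol at 4 °C for ≥12 h, then PBS with 0.1 mg/mL RNase A and 5 µg/mL PI. DNA content by flow cytometry, ≥20,000 events; sub-G1 fraction scored after debris exclusion. Mean ± SEM of three experiments; unpaired t-test versus untreated cells.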

Assay [8] concerns MCF7. As to the kind of experiment: Induction of apoptosis in human MCF7 cells at 7.3 uM by annexinV-propidium iodide staining-based flow cytometric analysis (reference value: 11.1%). In short, it runs like this: as §2
Assay [9] deals with MCF7. Put plainly: Induction of apoptosis in human MCF7 cells at 7.8 uM by annexinV-propidium iodide staining-based flow cytometric analysis (reference value: 11.1%). In a few lines:
as §2

The test system of assay [10] is MCF7. Put plainly: Cell cycle arrest in human MCF7 cells assessed as accumulation at sub-G1 phase at 7.8 uM after 48 hrs by propidium iodide staining-based flow cytometric analysis. In a few lines: as §3
The test system of assay [11] is MCF7. As to the kind of experiment: Induction of apoptosis in human MCF7 cells at 8 uM by annexinV-propidium iodide staining-based flow cytometric analysis (reference value: 11.1%). In a few lines: as §2
Assay [12] has as its system MCF7. As to the kind of experiment: Cell cycle arrest in human MCF7 cells assessed as accumulation at sub-G1 phase at 8 uM after 48 hrs by propidium iodide staining-based flow cytometric analysis. In a few lines: as §3

As a reminder, the GI50 is the concentration that inhibits growth by half. Read a low GI50 as greater sensitivity of the cells.

In the case of `CCCc1c(O)ccc2c1OC(c1cc(OC)c(OC)cc1OC)CC2=O` (stereo unspecified), the GI50 in assay [1] came to 32 µM; in the assay on MCF7 [2], 18.8 µM; with NCI-H460, 47 µM.

For the molecule `CCCc1c(O)ccc(C(=O)/C=C/c2ccccc2Cl)c1O`, the GI50 in assay [1] was 14.2 µM; in the assay with MCF7 [2] it was 7.1 µM; in the assay with NCI-H460, 12.5 µM. For the same molecule, the Activity in the assay with MCF7 [3] is reported as 14.8%.

Take `CCCc1c(O)ccc(C(=O)/C=C/c2ccc(OCOC)cc2OCOC)c1O`: the concentration for 50% growth inhibition (GI50) is 35 µM in assay [1], 18.2 µM in the assay on MCF7 [2] and 24.3 µM with NCI-H460.

Consider `CCCc1c(O)ccc(C(=O)/C=C/c2ccc(OC)cc2)c1O`, for which the values for the 50% growth inhibitory concentration (GI50) (in [1]; with MCF7 [2]; with NCI-H460) were 46.3 µM, 13.3 µM and 24.7 µM, respectively.

Regarding `Cc1c(O)ccc(C(=O)/C=C/c2ccc(Cl)cc2Cl)c1O`, the values for the GI50 (in [1]; in the assay with MCF7 [2]; in the assay on NCI-H460) were 21.4 µM, 10.5 µM and 22.5 µM, respectively. In addition, the Activity with MCF7 [4] amounted to 16.6%.

Regarding `CCCc1c(O)ccc(C(=O)/C=C/c2cc(OC)c(OC)c(OC)c2)c1O`, the GI50 in [1] came to 8.2 µM; with MCF7 [2], 4.1 µM; in the assay on NCI-H460, 8.3 µM. Moreover, the Activity in the assay on MCF7 [5] worked out at 14%.

As to `COc1cc(OC)c(OC)cc1/C=C/C(=O)c1ccc(O)cc1O`, the concentration for 50% growth inhibition (GI50) in [1] came out at 34.8 µM; in the assay on MCF7 [2], 31.8 µM; with NCI-H460, 60 µM.

For the molecule `Cc1c(O)ccc(C(=O)/C=C/c2ccc(C(F)(F)F)cc2)c1O`, the GI50 amounted to 24.7 µM in assay [1], 19.3 µM in the assay with MCF7 [2] and 20.3 µM in the assay on NCI-H460.

In the case of `COc1cccc2c1C(=O)c1c(O)c3c(c(O)c1C2=O)C[C@@](O)(C(=O)CO)C[C@@H]3O[C@H]1C[C@H](N)[C@H](O)[C@H](C)O1` [DOXORUBICIN], the GI50 in [1] was 0.0915 µM; in the assay with MCF7 [2], 0.0688 µM; in the assay on NCI-H460, 0.086 µM.

`COCOc1ccc(/C=C/C(=O)c2ccc(O)c(C)c2O)c(OCOC)c1`: the figures for the GI50 (in [1]; in the assay with MCF7 [2]; with NCI-H460) were greater than 150 µM, 32.7 µM and greater than 150 µM, respectively.

`COc1ccc(C2CC(=O)c3ccc(O)c(C)c3O2)c(OC)c1` (stereo unspecified): the GI50 in assay [1] is greater than 150 µM; in the assay with MCF7 [2] it was 12.5 µM; in the assay on NCI-H460 it was greater than 150 µM.

`CCCc1c(O)ccc(C(=O)/C=C/c2cc(OC)c(OC)cc2OC)c1O`: the Activity with MCF7 [6] came to 13.3%. Also, the values for the concentration for 50% growth inhibition (GI50) (in assay [1]; with MCF7 [2]; in the assay on NCI-H460) were 23 µM, 9.1 µM and 24.5 µM, respectively.

Consider `Cc1c(O)ccc(C(=O)/C=C/c2ccc(Cl)cc2)c1O`, for which the results for the GI50 (in [1]; in the assay on MCF7 [2]; in the assay with NCI-H460) were 41.6 µM, 34.5 µM and 43 µM, respectively.

Turning to `COc1ccc(/C=C/C(=O)c2ccc(O)cc2O)c(OC)c1`, the GI50 was determined as 30.3 µM in assay [1], 19.5 µM in the assay with MCF7 [2] and 37 µM in the assay with NCI-H460.

As for `O=C(/C=C/c1ccc(F)cc1)c1ccc(O)cc1O`, the Activity is recorded as 11% in the assay with MCF7 [7] and 23.9% in the assay with MCF7 [8]. The values for the GI50 (in assay [1]; with MCF7 [2]; in the assay on NCI-H460) were 14.1 µM, 7.3 µM and 15.3 µM, respectively.

In the case of `COc1cc(/C=C/C(=O)c2ccc(O)cc2O)cc(OC)c1OC`, in the assay on MCF7 [9], the Activity came out at 20%. For the same molecule, the 50% growth inhibitory concentration (GI50) worked out at 8.1 µM in assay [1], 7.8 µM in the assay with MCF7 [2] and 8.2 µM in the assay with NCI-H460. Also, the outcome in the assay on MCF7 [10] was Active.

In the assay on MCF7 [11], `O=C(/C=C/c1ccc(OCc2ccccc2)cc1)c1ccc(O)cc1O` showed an Activity of 15.4%. The concentration for 50% growth inhibition (GI50) was 9 µM in assay [1], 8 µM with MCF7 [2] and 10.5 µM with NCI-H460. Moreover, in the assay on MCF7 [12], the result was Active.
